Results as given in ChEMBL document CHEMBL1641550, “Efficient synthesis and biological evaluation of epiceanothic acid and related compounds” (Bioorg Med Chem Lett, 2011).
Structures can show the parent of a compound that is named as a salt. Each block holds one compound with its values, some of them ahead of it.

What was measured:
[1] = target: T1, Glycogen phosphorylase, muscle form (Oryctolagus cuniculus, UniProt P00489); assay: Inhibition of rabbit muscle glycogen phosphorylase a
T1 sequence (P00489 whole entry): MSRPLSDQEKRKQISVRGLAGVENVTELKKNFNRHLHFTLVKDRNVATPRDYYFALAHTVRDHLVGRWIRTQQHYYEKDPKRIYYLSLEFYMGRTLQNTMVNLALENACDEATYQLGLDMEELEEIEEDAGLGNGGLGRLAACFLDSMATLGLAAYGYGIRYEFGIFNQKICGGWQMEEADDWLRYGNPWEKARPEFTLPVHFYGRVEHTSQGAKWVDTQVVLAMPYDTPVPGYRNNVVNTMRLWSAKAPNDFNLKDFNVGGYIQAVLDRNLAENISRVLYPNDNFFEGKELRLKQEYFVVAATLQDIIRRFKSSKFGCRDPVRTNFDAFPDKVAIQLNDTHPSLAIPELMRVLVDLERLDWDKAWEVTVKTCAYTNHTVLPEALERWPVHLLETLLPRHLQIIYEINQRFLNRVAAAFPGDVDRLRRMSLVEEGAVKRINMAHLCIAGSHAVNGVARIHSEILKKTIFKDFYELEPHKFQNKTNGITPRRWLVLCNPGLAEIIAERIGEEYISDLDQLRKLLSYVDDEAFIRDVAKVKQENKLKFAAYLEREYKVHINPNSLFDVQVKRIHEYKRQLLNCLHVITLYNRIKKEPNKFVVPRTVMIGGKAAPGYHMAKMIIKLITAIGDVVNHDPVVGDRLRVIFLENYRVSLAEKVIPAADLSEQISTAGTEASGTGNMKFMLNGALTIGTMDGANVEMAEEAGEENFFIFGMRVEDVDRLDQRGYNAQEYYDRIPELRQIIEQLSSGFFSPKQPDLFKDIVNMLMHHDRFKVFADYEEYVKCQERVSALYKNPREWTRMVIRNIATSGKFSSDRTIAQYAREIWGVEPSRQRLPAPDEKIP

PC-3 = assay: Cytotoxicity against human PC3 cells after 48 hrs by MTT assay; assay type: functional, cell-based
Outline: (§1)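 Cells seeded and allowed to adhere at 37 °C in a CO2 incubator, then exposed for 48 h to 0.0001, 0.0005, 0.001, 0.005, 0.01, 0.05 or 0.1 mmol·L−1 compound. MTT (5%) added for a further 4 h, absorbance read at 570 nm.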

A549 = assay: Cytotoxicity against human A549 cells after 48 hrs by MTT assay; assay type: functional, cell-based; details: A549, 48 h; outline: as §1
MCF7 = assay: Cytotoxicity against human MCF7 cells after 48 hrs by MTT assay; assay type: functional, cell-based; details: MCF7, 48 h; outline: as §1
HeLa = assay: Cytotoxicity against human HeLa cells after 48 hrs by MTT assay; assay type: functional, cell-based; outline: as §1
BGC-823 = assay: Cytotoxicity against human BGC823 cells after 48 hrs by MTT assay; assay type: functional, cell-based; outline: as §1
[2] = system: Human immunodeficiency virus 1; assay: Antiviral activity against Human immunodeficiency virus 1 NL4-3 infected in MT4 lymphocytes assessed as p24 antigen level by ELISA; assay type: functional, organism-based
Outline: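 HIV-1 NL4-3 variants at MOI 0.01 infect MT-4 cells in a replication screening assay run in 96-well format.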

MT4 = assay: Cytotoxicity against human MT4 lymphocytes after 48 hrs by MTT assay; assay type: cell-based
[3] = Therapeutic index, ratio of IC50 for human lymphocytes to EC50 for Human immunodeficiency virus 1 NL4-3; details: read-out: TI
[4] = Homo sapiens, PC-3, 48 h, read-out: IC50
[5] = Homo sapiens, HeLa, 48 h, read-out: IC50
[6] = Homo sapiens, BGC-823, 48 h, read-out: IC50
[7] = Human immunodeficiency virus 1, NL4-3, read-out: EC50
[8] = Homo sapiens, MT4, 48 h, read-out: IC50

Compound: C=C(C)[C@@H]1CC[C@]2(COC(c3ccccc3)(c3ccccc3)c3ccccc3)CC[C@]3(C)[C@H](CC[C@@H]4[C@@](C)(CC(=O)O)[C@H](C(C)(C)C(=O)O)CC[C@]43C)[C@@H]12
- IC50 ([1]; read-out: IC50): 0.21 µM
- IC50 (PC-3; [4]): 6.75 µM
- IC50 (A549): 136 µM
- IC50 (MCF7): 560 µM
- IC50 (HeLa; hela): Not Active
- IC50 (BGC-823; bgc-823): Not Active

Compound: C=C(C)[C@@H]1CC[C@]2(COC(c3ccccc3)(c3ccccc3)c3ccccc3)CC[C@]3(C)[C@H](CC[C@@H]4[C@@](C)(CC(=O)OC)[C@H](C(C)(C)C(=O)OC)CC[C@]43C)[C@@H]12
- IC50 ([1]; read-out: IC50): 2.87 µM
- IC50 (PC-3; [4]): 5.32 µM
- IC50 (A549): 996 µM
- IC50 (MCF7): 374 µM
- IC50 (HeLa; [5]): 17.1 µM
- IC50 (BGC-823; [6]): 9.54 µM

Compound: C=C(C)[C@@H]1CC[C@]2(COC(c3ccccc3)(c3ccccc3)c3ccccc3)CC[C@]3(C)[C@H](CC[C@@H]4[C@@]5(C)[C@H](C(=O)OC)[C@H](O)C(C)(C)[C@@H]5CC[C@]43C)[C@@H]12
- IC50 ([1]; read-out: IC50): 20.1 µM
- IC50 (PC-3; pc-3): Not Active
- IC50 (A549): 770 µM
- IC50 (MCF7): 398 µM
- IC50 (HeLa; hela): Not Active

Compound: C=C(C)[C@@H]1CC[C@]2(COC(c3ccccc3)(c3ccccc3)c3ccccc3)CC[C@]3(C)[C@H](CC[C@@H]4[C@@]5(C)[C@H](C(=O)OC)[C@H](OC(C)=O)C(C)(C)[C@@H]5CC[C@]43C)[C@@H]12
- EC50 [2]: Not Active
- IC50 (MT4; mt4): Not Active
- IC50 ([1]; read-out: IC50): 15.2 µM
- IC50 (PC-3; pc-3): Not Active
- IC50 (A549): 892 µM
- IC50 (MCF7): 565 µM
- IC50 (HeLa; hela): Not Active
- IC50 (BGC-823; bgc-823): Not Active

Compound: C=C(C)[C@@H]1CC[C@]2(CO)CC[C@]3(C)[C@H](CC[C@@H]4[C@@]5(C)[C@H](C(=O)OC)[C@H](OC(C)=O)C(C)(C)[C@@H]5CC[C@]43C)[C@@H]12
- EC50 [2]: Not Active
- IC50 (MT4; mt4): Not Active
- IC50 [1]: Not Active
- IC50 (PC-3; [4]): 66.3 µM
- IC50 (A549): 62.9 µM
- IC50 (MCF7): 604 µM
- IC50 (BGC-823; [6]): 25.9 µM

Compound: C=C(C)[C@@H]1CC[C@]2(C=O)CC[C@]3(C)[C@H](CC[C@@H]4[C@@]5(C)[C@H](C(=O)OC)[C@H](OC(C)=O)C(C)(C)[C@@H]5CC[C@]43C)[C@@H]12
- EC50 [2]: Not Active
- IC50 (MT4; mt4): Not Active
- IC50 ([1]; read-out: IC50): 53.8 µM
- IC50 (PC-3; [4]): 8.51 µM
- IC50 (A549): 194 µM
- IC50 (MCF7): 32.5 µM
- IC50 (HeLa; [5]): 105 µM
- IC50 (BGC-823; [6]): 12.7 µM

Compound: C=C(C)[C@@H]1CC[C@]2(C(=O)O)CC[C@]3(C)[C@H](CC[C@@H]4[C@@]5(C)[C@H](C(=O)OC)[C@H](OC(C)=O)C(C)(C)[C@@H]5CC[C@]43C)[C@@H]12
- EC50 [2]: Not Active
- IC50 (MT4; mt4): Not Active
- IC50 ([1]; read-out: IC50): 46.4 µM
- IC50 (PC-3; [4]): 10.8 µM
- IC50 (A549): 0.89 µM
- IC50 (MCF7): 0.33 µM
- IC50 (HeLa; [5]): 56.7 µM
- IC50 (BGC-823; [6]): 7.64 µM

Compound: C=C(C)[C@@H]1CC[C@]2(CO)CC[C@]3(C)[C@H](CC[C@@H]4[C@@]5(C)CC[C@H](O)C(C)(C)[C@@H]5CC[C@]43C)[C@@H]12 [BETULIN]
- EC50 [2]: Not Active
- IC50 (MT4; mt4): Not Active
- IC50 ([1]; read-out: IC50): 41.5 µM

- EC50 [2, 7]: 0.082 µM
Compound: C=C(C)[C@@H]1CC[C@]2(C(=O)O)CC[C@]3(C)[C@H](CC[C@@H]4[C@@]5(C)CC[C@H](OC(=O)CC(C)(C)C(=O)O)C(C)(C)[C@@H]5CC[C@]43C)[C@@H]12 [BEVIRIMAT]
- IC50 (MT4; [8]): 15.2 µM
- selectivity ratio [3]: 185

Compound: COc1cccc2c1C(=O)c1c(O)c3c(c(O)c1C2=O)C[C@@](O)(C(=O)CO)C[C@@H]3O[C@H]1C[C@H](N)[C@H](O)[C@H](C)O1 [DOXORUBICIN HYDROCHLORIDE]
- IC50 (PC-3; [4]): 0.68 µM
- IC50 (A549): 0.54 µM
- IC50 (MCF7): 1.65 µM

Compound: C=C(C)[C@@H]1CC[C@]2(C(=O)O)CC[C@]3(C)[C@H](CC[C@@H]4[C@@]5(C)[C@H](C(=O)O)[C@H](O)C(C)(C)[C@@H]5CC[C@]43C)[C@@H]12 [EPICEANOTHIC ACID]
- EC50 [2, 7]: 15.6 µM
- IC50 (MT4; [8]): 38.9 µM
- selectivity ratio [3]: 2.49
- IC50 ([1]; read-out: IC50): 194 µM
- IC50 (PC-3; [4]): 19.7 µM
- IC50 (A549): 16.8 µM
- IC50 (MCF7): 87.2 µM
- IC50 (BGC-823; [6]): 2.41 µM
